Measurements: ChEMBL document CHEMBL4665810, “Aryloxy Diester Phosphonamidate Prodrugs of Phosphoantigens (ProPAgens) as Potent Activators of Vγ9/Vδ2 T-Cell Immune Responses” (J Med Chem, 2020)
Activity calls are given as the source filed them. No cut-off for these calls is given here.

Columns and labels:
[1] = target: T1, Butyrophilin subfamily 3 member A1 (Homo sapiens, UniProt O00481); assay: (§1) Binding affinity to BTN3A1 in human PBMC-derived Vgamma9/Vdelta2 T cells assessed as induction of Vgamma9/Vdelta2 T cell mediated T-24 cell lysis co-expressing GFP at 10 pM preincubated 4 hrs followed by compound washout and subsequent Vgamma9Vdelta2 T cell addition at 8:1 effector/target ratio and measured after 18 hrs by fluorescence based assay; format: tissue-based
Procedure, shortened: (§2)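 T24 bladder carcinoma cells made GFP+ by retroviral transduction. Targets pulsed 4 h with 10 pM compound, washed three times in RPMI, then cocultured 18 h at 37 °C with Vγ9Vδ2 T-cells expanded 14 days from donor PBMCs (5 μM zoledronate, 100 U/mL IL2 every 2–3 days). % killing = eFluor780+ GFP+ of all GFP+ T24 cells, by flow cytometry. Basal untreated-target killing subtracted; mean ± SE, n = 3.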
Target sequence in this assay (O00481 30-513 limits assumed): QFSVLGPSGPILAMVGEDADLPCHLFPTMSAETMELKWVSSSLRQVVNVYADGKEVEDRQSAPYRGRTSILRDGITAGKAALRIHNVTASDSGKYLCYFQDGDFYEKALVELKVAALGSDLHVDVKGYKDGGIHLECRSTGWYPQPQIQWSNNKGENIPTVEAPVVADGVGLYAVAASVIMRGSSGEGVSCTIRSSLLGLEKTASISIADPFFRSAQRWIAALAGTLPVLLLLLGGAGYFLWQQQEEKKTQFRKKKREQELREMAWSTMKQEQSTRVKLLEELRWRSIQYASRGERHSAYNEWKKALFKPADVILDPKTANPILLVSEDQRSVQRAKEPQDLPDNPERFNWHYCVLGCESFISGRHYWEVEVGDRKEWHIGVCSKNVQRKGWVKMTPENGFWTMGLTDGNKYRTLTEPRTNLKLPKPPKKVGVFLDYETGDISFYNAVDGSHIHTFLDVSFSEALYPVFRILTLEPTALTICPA

[2] = target: T1, Butyrophilin subfamily 3 member A1; assay: as §1, with “1:1” for “8:1”; format: tissue-based; procedure, shortened: as §2
Target sequence in this assay (O00481 30-513 limits assumed): as above

T-24 = assay: Cytotoxicity against human T-24 cells co-expressing GFP assessed as reduction in cell viability at 10 pM after 4 hrs by eFluor 780 fixable viability dye based fluorescence assay; details: t-24, 4 h
Procedure, shortened: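 GFP+ T24 cells pulsed 4 h with 10 pM compound, washed, and held 18 h at 37 °C without effector cells (0:1 ratio). Dead targets measured by flow cytometry as eFluor780+ GFP+ fraction of total GFP+ T24 cells; mean ± SE, n = 3.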

[3] = target: T1, Butyrophilin subfamily 3 member A1; assay: Potency index, ratio of HMBPP EC50 to test compound EC50 for activation of BTN3A1 in human PBMC-derived Vgamma9/Vdelta2 T cells; format: tissue-based; details: Vgamma9Vdelta2 T cell
Target sequence in this assay (O00481 30-513 limits assumed): as above

CD8-positive T cell = assay: Activation of human PBMC derived CD-8 positive cells assessed as increase in alphabeta T cells at 0.1 to 10000 nM by Alexa Flour A88a staining based flow cytometry; format: functional; details: dose nM 0.1-10000
[4] = target: T1, Butyrophilin subfamily 3 member A1; assay: Binding affinity to BTN3A1 in human PBMC-derived Vgamma9/Vdelta2 T cells assessed as increase in CD69/CD25 level incubated for overnight by flow cytometric analysis; format: tissue-based, Vgamma9Vdelta2 T cell
Procedure, shortened: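 Healthy-donor PBMCs, 5 × 10^5 cells per well, stimulated with compounds over 10 pM to 100 μM, or 1 aM to 100 μM in a separate run. Incubated overnight at 37 °C/5% CO2. Vγ9+Vδ2+ cells gated within live CD3+ cells by flow cytometry and scored as % CD69+CD25+.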
Target sequence in this assay (O00481 whole entry): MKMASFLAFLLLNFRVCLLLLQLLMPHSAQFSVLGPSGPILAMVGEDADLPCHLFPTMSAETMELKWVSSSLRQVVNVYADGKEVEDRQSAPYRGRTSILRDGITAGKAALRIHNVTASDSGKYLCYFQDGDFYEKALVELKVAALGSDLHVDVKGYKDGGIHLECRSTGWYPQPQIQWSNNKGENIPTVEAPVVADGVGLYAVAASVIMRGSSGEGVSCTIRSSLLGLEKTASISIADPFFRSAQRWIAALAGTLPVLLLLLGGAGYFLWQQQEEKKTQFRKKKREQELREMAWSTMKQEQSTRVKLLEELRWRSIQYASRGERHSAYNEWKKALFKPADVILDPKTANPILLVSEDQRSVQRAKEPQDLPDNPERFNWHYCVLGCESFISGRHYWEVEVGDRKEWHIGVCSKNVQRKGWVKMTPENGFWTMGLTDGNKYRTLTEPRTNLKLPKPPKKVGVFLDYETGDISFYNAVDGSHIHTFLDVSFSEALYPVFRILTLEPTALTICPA

[5] = Stability of compound in human serum at 5 mg and measured at 30 mins interval for up to 12 hrs by 31PNMR analysis; format: ADME, cell-free
Procedure, shortened: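 Compound, 5.0 mg in DMSO/D2O, with control 31P NMR recorded at 37 °C. Freshly thawed human serum then added and 31P NMR spectra recorded at 37 °C every 30 min over 12 h.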

[6] = Half life in human serum at 5 mg and measured up to 12 hrs by 31PNMR analysis; format: ADME, cell-free
Procedure, shortened: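 Prodrug (5.0 mg) dissolved in DMSO/D2O; control 31P NMR spectrum recorded at 37 °C, then freshly thawed human serum added. 31P NMR spectra acquired at 37 °C every 30 min over 12 h to follow the prodrug signals.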

[7] = Drug metabolism assessed as recombinant carboxypeptidase Y (unknown origin)-mediated hydrolysis of ester motif at 3 mg measured at 1 hr interval […] by 31PNMR analysis; format: ADME, Homo sapiens
Procedure, shortened: (§3)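 Compound, 3.0 mg in acetone-d6, mixed with TRIZMA buffer pH 7.6. Control 31P NMR taken at 25 °C, then carboxypeptidase Y (0.1 mg in TRIZMA) added. Spectra recorded at 25 °C after 10 min and then every 1 h for 12 h.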

[8] = Drug metabolism assessed as recombinant carboxypeptidase Y (unknown origin)-mediated metabolite C formation and measured up to 15 hrs by HPLC analysis; format: ADME; details: human
[9] = Drug metabolism assessed as recombinant carboxypeptidase Y (unknown origin)-mediated metabolite C formation and measured up to 15 hrs by LC-MS analysis; format: ADME; details: human
[10] = Drug metabolism assessed as recombinant carboxypeptidase Y (unknown origin)-metabolite C formation at 3 mg measured at 1 hr interval for […] by 31PNMR analysis; format: ADME, Homo sapiens; procedure, shortened: as §3
[11] = target: T1, Butyrophilin subfamily 3 member A1; assay: Binding affinity to BTN3A1 in human PBMC-derived Vgamma9/Vdelta2 T cells; format: tissue-based, Vgamma9Vdelta2 T cell
Target sequence in this assay (O00481 whole entry): as above

Structure (SMILES) | Activity [1] | Activity [2] | Activity (T-24) | EC50 [4] [nM] | other results
C/C(=C\CC(F)(F)P(=O)(N[C@@H](C)C(=O)OCc1ccccc1)Oc1ccccc1)CO (some centres undefined) | Active | Active | Non-Toxic | – | Ratio EC50 [3]: 15000; Activity (CD8-positive T cell): inactive
C/C(=C\CC(F)(F)P(=O)(N[C@@H](C)C(=O)OC(C)(C)C)Oc1ccccc1)CO (some centres undefined) | Active | Active | Non-Toxic | 25.8 | –
C/C(=C\CCP(=O)(N[C@@H](C)C(=O)OCc1ccccc1)Oc1ccccc1)CO (some centres undefined) | Active | Active | Non-Toxic | – | Ratio EC50 [3]: 15000; Stabilty [5]: Stable; Activity (CD8-positive T cell): inactive
C/C(=C\COP(=O)(O)OP(=O)(O)O)CO | Active | Active | Non-Toxic | – | half-life [6]: > 12 h
COC(=O)[C@H](C)NP(=O)(Oc1ccccc1)C(F)(F)C/C=C(\C)CO (some centres undefined) | – | – | – | 0.728 | Stabilty [5]: Stable
C/C(=C\CCP(=O)(N[C@@H](C)C(=O)OC(C)C)Oc1ccccc1)CO (some centres undefined) | – | – | – | 0.519 | –
O=P(O)(O)C(O)(Cn1ccnc1)P(=O)(O)O [ZOLEDRONIC ACID] | – | – | – | 3060 | –
C/C(=C\CC(F)(F)P(=O)(N[C@@H](C)C(=O)OC(C)C)Oc1ccccc1)CO (some centres undefined) | – | – | – | 0.759 | Drug metabolism [7]: Metabolite_Detected; Drug metabolism [8]: Metabolite_Detected; Drug metabolism [9]: Metabolite_Detected; Drug metabolism [10]: Metabolite_Detected
COC(=O)[C@H](C)NP(=O)(CC/C=C(\C)CO)Oc1ccccc1 (some centres undefined) | – | – | – | 0.617 | –
C/C(=C\CCP(=O)(N[C@@H](C)C(=O)OC(C)(C)C)Oc1ccccc1)CO (some centres undefined) | Active | Active | Non-Toxic | 73.4 | –
O=P(O)(O)C(O)(Cc1cccnc1)P(=O)(O)O [RISEDRONIC ACID] | – | – | – | – | EC50 [11]: 80 nM
